Consider 19 molecules from ChEMBL document CHEMBL1926509, “Discovery of pyrazolo[1,5-a]pyridines as p110α-selective PI3 kinase inhibitors” (Bioorg Med Chem, 2012).

In series [1] the target is Phosphatidylinositol 4,5-bisphosphate 3-kinase catalytic subunit alpha isoform (Homo sapiens, UniProt P42336). The experiment in a line: Inhibition of recombinant PI3K p110alpha using L-alpha-phosphatidylinositol as substrate and [gamma33P]ATP after 60 mins by thin layer chromatographic technique. The essentials:
(§1)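 In-house recombinant class Ia PI3K isoform (0.1 µg) with L-α-phosphatidylinositol substrate in lipid kinase buffer (Tris–HCl pH 7.4, NaCl, EDTA), 1% DMSO final. Started with ATP mix (5 mM MgCl₂, 100 µM ATP plus [γ-³³P]ATP), 1 h at room temperature, stopped with 1 M HCl. Lipids extracted in two steps, separated by TLC, read by phosphorimager. Nine inhibitor concentrations; IC50 averaged over two experiments.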

Series [2] concerns the target Phosphatidylinositol 4,5-bisphosphate 3-kinase catalytic subunit beta isoform (Homo sapiens, UniProt P42338). The experiment in a line: Inhibition of recombinant PI3K p110beta using L-alpha-phosphatidylinositol as substrate and [gamma33P]ATP after 60 mins by thin layer chromatographic technique. The gist of the method: as §1
The target in series [3] is T1, Phosphatidylinositol 4,5-bisphosphate 3-kinase catalytic subunit delta isoform (Homo sapiens, UniProt O00329).
T1 sequence (O00329 whole entry): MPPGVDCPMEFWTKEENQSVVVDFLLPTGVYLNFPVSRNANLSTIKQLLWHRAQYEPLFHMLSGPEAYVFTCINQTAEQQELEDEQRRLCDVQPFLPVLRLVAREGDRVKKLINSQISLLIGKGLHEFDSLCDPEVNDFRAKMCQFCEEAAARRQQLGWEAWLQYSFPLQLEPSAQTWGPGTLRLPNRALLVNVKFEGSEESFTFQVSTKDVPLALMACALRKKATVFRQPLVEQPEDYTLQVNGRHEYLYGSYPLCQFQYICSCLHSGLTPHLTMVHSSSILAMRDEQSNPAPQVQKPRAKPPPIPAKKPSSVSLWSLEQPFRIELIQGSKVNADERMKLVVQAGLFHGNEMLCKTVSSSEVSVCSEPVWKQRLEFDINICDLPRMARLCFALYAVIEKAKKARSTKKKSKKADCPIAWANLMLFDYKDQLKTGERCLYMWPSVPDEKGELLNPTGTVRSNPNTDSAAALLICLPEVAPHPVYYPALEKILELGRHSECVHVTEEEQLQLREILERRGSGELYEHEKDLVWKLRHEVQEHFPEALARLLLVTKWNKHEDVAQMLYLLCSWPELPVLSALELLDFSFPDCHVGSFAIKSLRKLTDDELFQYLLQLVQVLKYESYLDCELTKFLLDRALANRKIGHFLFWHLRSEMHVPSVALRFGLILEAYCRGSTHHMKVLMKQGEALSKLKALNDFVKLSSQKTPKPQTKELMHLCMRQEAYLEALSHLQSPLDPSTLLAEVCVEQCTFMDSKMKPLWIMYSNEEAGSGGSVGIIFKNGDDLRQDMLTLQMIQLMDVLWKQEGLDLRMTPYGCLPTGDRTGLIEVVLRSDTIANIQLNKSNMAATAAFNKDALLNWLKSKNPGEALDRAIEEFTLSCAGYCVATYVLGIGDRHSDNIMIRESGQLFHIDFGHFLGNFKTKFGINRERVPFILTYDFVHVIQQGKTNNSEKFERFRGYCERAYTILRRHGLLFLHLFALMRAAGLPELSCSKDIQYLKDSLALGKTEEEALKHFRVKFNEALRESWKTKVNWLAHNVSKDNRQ
The experiment in a line: Inhibition of recombinant PI3K p110delta using L-alpha-phosphatidylinositol as substrate and [gamma33P]ATP after 60 mins by thin layer chromatographic technique. The gist of the method: as §1

A short description of series [4]: Cytotoxicity against human NZB5 cells expressing wild type p110alpha assessed as inhibition of [3H]thymidine incorporation after 5 days. The format is functional, cell-based. The gist of the method: (§2)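 Early-passage lab-derived lines in α-MEM with insulin, transferrin, selenite and 5% FBS. Seeded at 1000 cells/well; drug added in 10-fold steps up to 20 µM. Incubated five days under 5% O₂/5% CO₂/90% N₂, with ³H-thymidine (0.04 µCi/well) over the last 6 h. Duplicates per dose; least-squares exponential fit; IC50 is the concentration giving 50% less incorporation.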

A short description of series [5]: Cytotoxicity against human NZOV9 cells expressing p110alpha Y1021C mutant assessed as inhibition of [3H]thymidine incorporation after 5 days. The format is functional, cell-based. The gist of the method:
as §2
A general note: Uptake of a labelled nucleoside into DNA is a usual measure of proliferation.

Series [6] can be described thus: Selectivity ratio of IC50 for PI3K p110beta to IC50 for PI3K p110alpha.
Series [7] is described as follows: Selectivity ratio of IC50 for PI3K p110delta to IC50 for PI3K p110alpha.
Series [8] deals with Mus musculus. The experiment in a line: Toxicity in human HCT116 cells xenografted Rag1 knockout mouse assessed as mortality at 20 mg/kg, ip qd for 14 days. Conditions: in vivo, 336 h. Also noted: dose 20 mg/kg, route intraperitoneal. The format is organism-based, HCT-116. The gist of the method:
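Age-matched specific pathogen-free female Rag1-/- mice bearing subcutaneous HCT-116 tumours (5 × 10⁶ cells inoculated in PBS), n = 7 per group. Drug given ip at 20 mg/kg once daily for 14 days in 7.5% DMSO/42.5% PEG-400/20% 2-hydroxypropyl-β-cyclodextrin/30% water; controls received vehicle alone. Bodyweight recorded daily; mice culled when weight loss exceeded 20% of starting weight.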

Series [9] deals with HCT-116. The experiment in a line: Antitumor activity against human HCT116 cells xenografted in Rag1 knockout mouse assessed as tumor growth inhibition at 20 mg/kg, ip qd for 14 days relative to untreated control. Type of series: functional. Conditions: HCT-116, ip, 336 h, route intraperitoneal, read-out: GI. The gist of the method:
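Female specific-pathogen-free Rag1−/− mice, age-matched, inoculated subcutaneously with 5×10⁶ HCT-116 cells in PBS. Dosed ip at 20 mg/kg q.d. for 14 days in 7.5% DMSO/42.5% PEG-400/20% hydroxypropyl-β-cyclodextrin/30% water; controls received vehicle only; n = 7 per group. Tumour volume measured three times weekly; 1-way ANOVA with Holm-Sidak comparison at study end.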
(Xenograft models place foreign cells or tissue in a host animal.)

The subject of series [10] is Mus musculus. The experiment in a line: Toxicity in human HCT116 cells xenografted Rag1 knockout mouse assessed as body weight loss at 20 mg/kg, ip qd measured up to day 10. Type of series: organism-based, HCT-116. Also noted: dose 20 mg/kg, route intraperitoneal. Conditions: in vivo. The gist of the method:
(§3)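 Female specific-pathogen-free Rag1−/− mice carrying subcutaneous HCT-116 tumours, given 20 mg/kg ip daily for 14 days in a DMSO/PEG-400/hydroxypropyl-β-cyclodextrin/water vehicle; controls received vehicle; n = 7 per group. Bodyweight recorded daily; mice culled if loss exceeded 20% of starting weight.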

For series [11], the system named is Mus musculus. The experiment in a line: Toxicity in human HCT116 cells xenografted Rag1 knockout mouse assessed as body weight loss at 20 mg/kg, ip qd measured after 10 days relative to untreated control. Type of series: organism-based, HCT-116. Conditions: in vivo, 240 h. Set-up: dose 20 mg/kg, route intraperitoneal. The essentials: as §3

By IC50 is commonly meant the concentration at which inhibition is half-maximal.

Phosphatidylinositol 4,5-bisphosphate 3-kinase catalytic subunit beta isoform, sequence (P42338 whole entry, canonical isoform): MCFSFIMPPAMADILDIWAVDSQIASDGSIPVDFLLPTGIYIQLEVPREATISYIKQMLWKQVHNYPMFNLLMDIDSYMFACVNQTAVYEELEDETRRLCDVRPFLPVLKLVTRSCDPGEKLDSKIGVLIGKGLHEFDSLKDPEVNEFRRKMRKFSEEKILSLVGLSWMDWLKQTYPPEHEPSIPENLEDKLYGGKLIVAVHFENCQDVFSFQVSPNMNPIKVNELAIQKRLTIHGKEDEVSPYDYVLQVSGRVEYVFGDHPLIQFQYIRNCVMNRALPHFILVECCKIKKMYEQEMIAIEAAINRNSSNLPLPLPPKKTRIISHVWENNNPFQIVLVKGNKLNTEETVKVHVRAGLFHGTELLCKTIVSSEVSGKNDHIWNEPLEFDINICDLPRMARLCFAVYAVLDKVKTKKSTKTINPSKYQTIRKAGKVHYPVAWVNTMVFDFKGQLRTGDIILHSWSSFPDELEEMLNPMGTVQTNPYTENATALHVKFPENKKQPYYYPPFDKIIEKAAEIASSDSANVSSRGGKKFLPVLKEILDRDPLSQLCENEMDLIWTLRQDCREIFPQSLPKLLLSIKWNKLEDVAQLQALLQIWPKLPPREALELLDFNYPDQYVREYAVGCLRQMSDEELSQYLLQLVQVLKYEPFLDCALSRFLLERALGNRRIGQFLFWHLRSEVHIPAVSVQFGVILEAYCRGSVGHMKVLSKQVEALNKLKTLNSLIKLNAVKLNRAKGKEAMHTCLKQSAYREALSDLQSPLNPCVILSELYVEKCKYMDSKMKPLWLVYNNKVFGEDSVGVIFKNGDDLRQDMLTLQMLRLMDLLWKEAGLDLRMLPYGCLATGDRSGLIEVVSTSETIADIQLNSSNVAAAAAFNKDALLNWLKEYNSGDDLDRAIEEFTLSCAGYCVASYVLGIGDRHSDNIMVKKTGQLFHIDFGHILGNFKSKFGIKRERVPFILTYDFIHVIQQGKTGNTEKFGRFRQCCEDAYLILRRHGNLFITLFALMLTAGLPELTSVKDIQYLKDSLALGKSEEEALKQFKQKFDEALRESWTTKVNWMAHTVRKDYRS
Phosphatidylinositol 4,5-bisphosphate 3-kinase catalytic subunit alpha isoform, sequence (P42336 whole entry, canonical isoform): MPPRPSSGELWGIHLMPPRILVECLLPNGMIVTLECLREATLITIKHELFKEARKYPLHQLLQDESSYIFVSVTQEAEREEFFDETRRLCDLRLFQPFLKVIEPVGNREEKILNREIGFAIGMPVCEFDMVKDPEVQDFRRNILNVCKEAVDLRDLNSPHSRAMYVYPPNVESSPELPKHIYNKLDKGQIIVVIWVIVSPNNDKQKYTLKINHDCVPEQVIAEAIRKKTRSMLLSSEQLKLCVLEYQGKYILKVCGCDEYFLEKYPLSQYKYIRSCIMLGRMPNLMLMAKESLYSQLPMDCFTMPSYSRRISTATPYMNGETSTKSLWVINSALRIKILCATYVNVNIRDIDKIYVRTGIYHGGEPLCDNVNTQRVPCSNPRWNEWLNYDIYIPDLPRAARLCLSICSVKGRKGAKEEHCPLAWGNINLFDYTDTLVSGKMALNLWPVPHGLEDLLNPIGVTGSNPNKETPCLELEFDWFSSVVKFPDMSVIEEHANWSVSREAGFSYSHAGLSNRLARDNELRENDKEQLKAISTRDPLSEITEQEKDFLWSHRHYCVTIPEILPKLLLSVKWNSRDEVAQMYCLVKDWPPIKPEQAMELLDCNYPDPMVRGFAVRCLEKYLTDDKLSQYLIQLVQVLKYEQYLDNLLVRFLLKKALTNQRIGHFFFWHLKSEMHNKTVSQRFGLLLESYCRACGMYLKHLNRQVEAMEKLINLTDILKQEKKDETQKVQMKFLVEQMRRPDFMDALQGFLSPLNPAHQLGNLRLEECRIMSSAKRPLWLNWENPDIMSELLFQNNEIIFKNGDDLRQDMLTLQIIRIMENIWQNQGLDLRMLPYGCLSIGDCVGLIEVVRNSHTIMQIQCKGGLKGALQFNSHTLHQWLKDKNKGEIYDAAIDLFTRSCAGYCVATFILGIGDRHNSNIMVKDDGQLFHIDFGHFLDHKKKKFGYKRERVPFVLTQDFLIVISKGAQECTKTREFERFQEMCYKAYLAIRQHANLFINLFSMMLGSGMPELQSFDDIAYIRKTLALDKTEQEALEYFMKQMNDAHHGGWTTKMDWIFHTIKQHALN

With `Cc1ccc([N+](=O)[O-])cc1S(=O)(=O)N(C)/N=C/c1cnn2ccccc12`, the IC50 in series [1] was 0.96 µM; in [2] it was above 10 µM; in series [3] it was 3.4 µM; in [4] it was 0.47 µM; in [5], 0.66 µM. The Ratio IC50 in series [6] is 60; in series [7], 40.
Turning to `Cc1ccc([N+](=O)[O-])cc1S(=O)(=O)N(C)/N=C/c1cnn2ccc(C3CC3)cc12`, the IC50 in [1] is 1.1 µM; in [2], above 1 µM; in series [3], above 1 µM; in [4], 0.74 µM; in series [5], 0.67 µM.
As for `CCC/C(=N\N(C)S(=O)(=O)c1cc([N+](=O)[O-])ccc1C)c1cnn2ccc(C#N)cc12`, the concentration for half-maximal inhibition (IC50) in series [1] was 0.61 µM; in series [2], above 1 µM; in series [3] it was above 1 µM; in series [4], 0.68 µM; in [5], 2.3 µM.
Regarding `Cc1ccc([N+](=O)[O-])cc1S(=O)(=O)N(C)/N=C/c1cnn2ccc(C(F)(F)F)cc12`, the IC50 in series [1] is 0.15 µM; in series [2] it was above 1 µM; in series [3], above 1 µM; in series [4], 0.07 µM; in series [5] it was 0.09 µM.
Consider `CC(=O)Oc1ccn2ncc(/C=N/N(C)S(=O)(=O)c3cc([N+](=O)[O-])ccc3C)c2c1`, for which the IC50 was 0.91 µM in [1]; above 1 µM in series [2]; above 1 µM in series [3]; 8.2 µM in series [4]; 8.9 µM in [5].
As to `CCc1ccn2ncc(/C=N/N(C)S(=O)(=O)c3cc([N+](=O)[O-])ccc3C)c2c1`, the IC50 in series [1] is above 1 µM; in series [2], above 1 µM; in series [3], above 1 µM; in [4], 0.41 µM; in series [5], 0.56 µM.
As to `Cc1ccc([N+](=O)[O-])cc1S(=O)(=O)N(C)/N=C/c1cnn2cccc(C)c12`, the IC50 in series [1] is above 1 µM; in series [2], above 1 µM; in series [3], above 1 µM; in series [4] it was 18 µM; in [5], above 20 µM.
With `Cc1ccc([N+](=O)[O-])cc1S(=O)(=O)N(C)/N=C/c1cnn2ccc(C(N)=O)cc12`, the IC50 in series [1] is 0.53 µM; in series [2], above 1 µM; in series [3], above 1 µM; in [4], 0.6 µM; in [5], 10 µM.
Turning to `CCC/C(=N\NS(=O)(=O)c1cc([N+](=O)[O-])ccc1C)c1cnn2ccc(C#N)cc12`, the concentration for half-maximal inhibition (IC50) in series [1] is 0.039 µM; in series [2], above 1 µM; in series [3], 0.31 µM; in series [4], 0.37 µM; in [5], 0.64 µM.
Taken in the same sequence, the figures for `Cc1ccc2c(/C=N/N(C)S(=O)(=O)c3cc([N+](=O)[O-])ccc3C)cnn2c1` were above 1 µM, above 1 µM, above 1 µM, 10 µM and 8 µM.
Taken in the same sequence, the figures for `C/C(=N\N(C)S(=O)(=O)c1cc([N+](=O)[O-])ccc1C)c1cnn2ccc(Br)cc12` were 1.2 µM, above 1 µM, above 1 µM, above 20 µM and above 20 µM.
As for `Cc1ccc([N+](=O)[O-])cc1S(=O)(=O)N(C)/N=C/c1cnc2ccc(Br)cn12`, the Activity entry is “Non-toxic” in series [8], “Non-toxic” in series [10] and 15% in [11]. The inhibition in vivo at 20 mg/kg in series [9] was 23.2%.
Turning to `COc1ccn2ncc(/C=N/N(C)S(=O)(=O)c3cc([N+](=O)[O-])ccc3C)c2c1`, the IC50 in series [1] was 0.19 µM; in [2], above 1 µM; in series [3], above 1 µM; in series [4], 0.94 µM; in series [5], 0.52 µM.
On to `C=Cc1ccn2ncc(/C=N/N(C)S(=O)(=O)c3cc([N+](=O)[O-])ccc3C)c2c1`, for which the IC50 in series [1] was 0.13 µM; in series [2] it was above 1 µM; in series [3] it was above 1 µM; in series [4], 0.99 µM; in series [5], 0.58 µM.
For the molecule `Cc1ccc([N+](=O)[O-])cc1S(=O)(=O)N(C)/N=C/c1cnn2cccc(Br)c12`, the IC50 in [1] is above 1 µM; in series [2], above 1 µM; in series [3] it was above 1 µM; in series [4], above 20 µM; in [5], 6.5 µM.
Consider `Cc1ccc([N+](=O)[O-])cc1S(=O)(=O)N(C)/N=C/c1cnn2ccc(C(=O)N(C)C)cc12`, for which the IC50 in [1] was above 1 µM; in [2], above 1 µM; in [3] it was above 1 µM; in [4] it was 10 µM; in [5], 10 µM.
As for `CC/C(=N\NS(=O)(=O)c1cc([N+](=O)[O-])ccc1C)c1cnn2ccc(C#N)cc12`, the IC50 in [1] was 0.01 µM; in series [2] it was above 1 µM; in [3] it was 0.44 µM; in series [4], 0.088 µM; in series [5] it was 0.36 µM.
Taken in the same sequence, the figures for `C/C(=N\NS(=O)(=O)c1cc([N+](=O)[O-])ccc1C)c1cnn2ccc(C#N)cc12` were 0.007 µM, 0.41 µM, 0.9 µM, 1.1 µM and 2.1 µM.
`C/C(=N\N(C)S(=O)(=O)c1cc([N+](=O)[O-])ccc1C)c1cnn2ccc(C#N)cc12`: the IC50 was 0.08 µM in series [1]; 0.6 µM in series [2]; 0.51 µM in series [3]; 4.4 µM in [4]; 7.5 µM in [5].
